RAD52 inh – RAD52 DNA annealing inhibitors, primary screen, biochemical, FRET, single point, set 2; DNA repair protein RAD52 homolog (Homo sapiens), P43351; recombinant RAD52 DNA annealing, FRET fluorescence; inhibition, % at 18.7 µM; 0.46% of 360,000 active;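 active = every replicate showing at least 50% inhibition; inconclusive = mean inhibition at least 50% but not in every replicate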
RAD54 branch – inhibitors of human RAD54 branch migration, primary screen, biochemical, fluorescence, single point | DNA repair and recombination protein RAD54-like (Homo sapiens), Q92698 | RAD54 Holliday junction branch migration, FAM/BHQ fluorescence | inhibition, % at 10.4 µM | 0.14% of 360,000 active;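 active = mean normalized replicate activity at least 40 and at least half of replicates scoring 40 or more; inconclusive = only one of the two criteria met; inactive = mean below 40 and under half of replicates reaching 40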;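 note: inhibitors cause a drop in the FAM fluorescence signal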
PAX8 reporter – inhibitors of PAX8-driven TPO luciferase reporter, primary screen, RMG-I cells, single concentration | SteadyGlo, 24 h | inhibition, % at 12.6 µM | 1.2% of 360,000 active | AID 652154, 2013;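 active = mean replicate inhibition at least 60% with every replicate also reaching 60%; inconclusive = only one of the two criteria is met; inactive = mean below 60% and not all replicates reaching 60%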;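 note: luciferase light reporting Pax8 driven TPO promoter activity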
FN deposition inh – inhibitors of fibronectin matrix deposition, primary screen, AH1F cells, Alexa488-fibronectin fluorescence, plate reader; AH1F fibroblasts, overnight; inhibition, % at 12.6 µM; 0.086% of 350,000 active;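 active = mean inhibition across replicates of 30% or more, regardless of how many single replicates reach that level; inconclusive = mean under 30% yet at least half of replicates reach 30%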
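Test system: AH1F fibroblast monolayer depositing Alexa488-labelled fibronectin into matrix. Input: 10000 cells per well. Technique: fluorescence, ex 485 nm, em 525 nm. Buffer or medium: DMEM plus 2% serum, read in PBS. Timing: 1 h cell adhesion before compound, then overnight fibronectin incubation. Compound: single dose, pinned. Read-out basis: inhibition from reduced deposited-fibronectin fluorescence.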
DNA binder FP – DNA-binding compounds via dye displacement, dose response, artefact control for RAD52 inhibitor project, biochemical, fluorescence polarization, cherry-pick; shares compounds with RAD52 inh; Salmon sperm DNA/acridine orange FP displacement; AC50, µM; 8% of 1,000 active; AID 652128, 2013;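 active = fitted half-maximal concentration for signal loss at or below twice the highest dose tested, in every separate run, actives reach about 64 µM in these data; inconclusive = runs disagree, or flat partial signal loss, or poor fit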
Large screens that a line does not name were inactive (follow-up assays come after a bar, where shown). The list is not random: actives were taken first. Their share in the collection is about 1.3%.

NC(N)=N/N=C(\N=Nc1ccccc1)c1ccc(Cl)cc1	RAD52 inh 74.1 (no result: RAD54 branch) | DNA binder FP inactive
CO[C@@H]1CN(C)C(=O)c2cc(NS(C)(=O)=O)ccc2OC[C@@H](C)N(Cc2ccccn2)C[C@H]1C	none (no result: RAD52 inh, RAD54 branch, PAX8 reporter)
C#CCN(C[C@@H]1[C@@H](OC(=O)NCc2ccco2)[C@@H](OC(=O)NCc2ccco2)Cn2c(=O)n(CCCCCC)c(=O)n21)S(=O)(=O)c1ccc(C)cc1	none
O=C(NCCNC(=O)c1ccccc1)c1ccccc1	RAD52 inh 52.5 | DNA binder FP inactive
COc1ccc(C(=O)OCCc2sc[n+](CC(=O)c3ccccc3)c2C)cc1	RAD52 inh 73.4 | DNA binder FP inactive
NC[C@H](O)c1ccc(O)c(O)c1	RAD52 inh 69.8 | DNA binder FP inactive
CCOC(=O)c1cccc(NC(=O)c2ccccc2C)c1	none (no result: RAD54 branch)
O=C(Nc1ccn(CCCN2CCN(Cc3cccc4ccccc34)CC2)c(=O)n1)OCc1ccccc1	RAD52 inh 52.2 (no result: RAD54 branch) | DNA binder FP inactive
CCN(CC)CCn1c(=N)n(CC(=O)c2ccc(Br)s2)c2ccccc21	RAD52 inh 51.0 | DNA binder FP inactive
CCN1CCCC(OC(=O)c2cc(-c3ccc(C)cc3)nc3ccccc23)C1 (centres undefined)	RAD52 inh 56.7 (no result: RAD54 branch) | DNA binder FP inactive
COc1ccc(C#Cc2ccc3c(c2)[C@]2(C(=O)N3)[C@H](C(N)=O)[C@H]3C(=O)O[C@H](c4ccccc4)[C@H](c4ccccc4)N3[C@@H]2c2ccc(O)cc2)cc1	none (no result: PAX8 reporter, FN deposition inh)
COC(=O)c1ccc2nc(-c3ccc(C#N)cc3)c(Cc3ccsc3)n2c1	none (no result: RAD54 branch)
Cc1ccc(Nc2nc(N)nc(CN3CCCCCC3)n2)c(C)c1	none (no result: RAD52 inh, PAX8 reporter, FN deposition inh)
Cc1c(CCOC(=O)c2ccc(Cl)cc2Cl)sc[n+]1CC(=O)c1ccc(Br)cc1	none (no result: FN deposition inh) | DNA binder FP inactive
O=C(N/N=C/c1cccc([N+](=O)[O-])c1)c1cc[n+](CCO)cc1	RAD52 inh 82.3 | DNA binder FP inactive
CSc1nc(NCCCN(C)C)c2c3c(sc2n1)CN(C)CC3	RAD52 inh 77.1 (no result: RAD54 branch) | DNA binder FP inactive
O=C1C(Cl)=C(NCCCO)C(=O)c2ccccc21	none (no result: RAD52 inh, PAX8 reporter, FN deposition inh)
CCC(=O)NC(c1ccc(OC)cc1)c1cc(Cl)c2cccnc2c1O (centres undefined)	none (no result: RAD54 branch)
COCC#Cc1cnc2c(c1)C(=O)N([C@@H](C)CO)C[C@H](C)[C@@H](CN(C)C(=O)Nc1ccccc1OC)O2	none (no result: FN deposition inh)
O=C(Nc1ccc(OC(F)F)c(Cl)c1)Nc1ccc2c(c1)OCO2	none (no result: RAD52 inh, RAD54 branch)
CCOCCCNC(=O)c1cn(CC(C)C)c(=O)c2cc(OC)c(OC)cc12	none
Cc1cc(/C=C2\Sc3ccccc3N2C)cc(C)[n+]1CC1CCCO1 (centres undefined)	RAD52 inh 50.8, PAX8 reporter 77.9 (no result: RAD54 branch) | DNA binder FP inactive
C[C@@H]1CCCCO[C@H](CN(C)C(=O)Nc2cccc3ccccc23)[C@@H](C)CN([C@H](C)CO)C(=O)c2cc(NS(=O)(=O)c3ccc(F)cc3)ccc2O1	none
COc1cc(NC(=O)c2ccc(N)nc2)cc(C(=O)Nc2cccc(C(F)(F)F)c2)c1	none
CCN(CC)CCOC(=O)c1ccc(N=CC2=C(O)CC(C)(C)CC2=O)cc1	RAD52 inh 70.9 (no result: RAD54 branch) | DNA binder FP inactive
COc1ccc(C2c3ccc4ccccc4c3Oc3ncn(CCN(C)C)c(=N)c32)cc1 (centres undefined)	RAD52 inh 57.2 | DNA binder FP inactive
O=C(N/N=C\c1ccc(Cl)s1)c1ccc(Cn2cccn2)o1	none (no result: RAD54 branch)
CC(C)c1ccc(NC(=O)C(c2ccccc2)N2CC(=O)Nc3ccccc32)cc1 (centres undefined)	RAD52 inh 61.6 | DNA binder FP inactive
S=c1[nH]c(-c2ccccc2)cn1/N=C/c1cccc2ccccc12	none (no result: RAD54 branch)
CC(C)CC#Cc1ccc2c(c1)O[C@H](CN(C)C(=O)C1CC1)[C@@H](C)CN([C@H](C)CO)S2(=O)=O	none (no result: RAD52 inh, RAD54 branch, PAX8 reporter)
NC(=NCc1ccccc1)NC(=O)c1nc(Cl)c(N)nc1N	RAD52 inh 50.1, RAD54 branch inconclusive | DNA binder FP inactive
Cc1ccc(CN2CC(N3CCN(Cc4cccc(C)c4)CC3)CS2(=O)=O)cc1 (centres undefined)	none
COc1ccc2oc(C(=O)OCC(=O)N3CCCCC3C)c(C)c2c1 (centres undefined)	none
O=[N+]([O-])c1ccc(/C=N/n2c(CO)nc3ccccc32)s1	none (no result: RAD52 inh)
CN(C)CCCn1c(=O)n(CCc2ccccc2)c(=O)c2c3c(sc21)CCCCC3	RAD52 inh 55.7 | DNA binder FP inactive
Cn1c(=O)c2c(nc(NCc3ccco3)n2CC(O)CO)n(C)c1=O (centres undefined)	none (no result: RAD54 branch)
